Results reported in ChEMBL document CHEMBL2163224, “In silico discovery of a compound with nanomolar affinity to antithrombin causing partial activation and increased heparin affinity” (J Med Chem, 2012).
Calls of active or inactive are those of the source. The rule behind the calls is not given here.

Columns and labels:
[1] = Binding affinity to purified human antithrombin at 64 uM in presence of 37 uM d-myo-inositol 3,4,5,6-tetrakisphosphate by isothermal titration calorimetry
[2] = Binding affinity to purified human antithrombin at 64 uM by isothermal titration calorimetry
[3] = Activation of purified human antithrombin-unfractionated heparin interaction assessed as change in antithrombin intrinsic fluorescence by fluorescence spectrophotometry
Outline: (§1)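 Antithrombin intrinsic fluorescence emission at 340 nm titrated with UFH (alone or after antithrombin preincubation with 37 μM compound) at room temperature, I = 0.15, 20 mM NaPO4, 100 mM NaCl, 0.1 mM EDTA, 0.1% PEG 8000, pH 7.4. Each point averaged from 100 readings at 1 s intervals; Kd obtained by data fitting.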

[4] = target: T1, Antithrombin (Homo sapiens) (UniProt Q15950); experiment: Activation of purified human antithrombin-unfractionated heparin assessed as change in antithrombin intrinsic fluorescence at 37 uM by fluorescence spectrophotometry relative to untreated heparin control; outline: as §1
T1 sequence (whole entry): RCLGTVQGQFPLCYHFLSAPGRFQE

[5] = organism: Homo sapiens; experiment: Activation of purified human antithrombin-mediated inhibition of factor 10a assessed as second order association rate constant for chromogenic substrate hydrolysis by microplate reader based assay
[6] = organism: Homo sapiens; experiment: Activation of purified human antithrombin-low affinity heparin interaction assessed as antithrombin-mediated inhibition of thrombin by measuring as second order association rate constant for chromogenic substrate hydrolysis at 1 uM by microplate reader based assay
[7] = organism: Homo sapiens; experiment: Activation of purified human antithrombin-low affinity heparin interaction assessed as antithrombin-mediated inhibition of factor 10a by measuring as second order association rate constant for chromogenic substrate hydrolysis at 1 uM by microplate reader based assay
[8] = organism: Homo sapiens; experiment: Activation of citrullinated human antithrombin-mediated inhibition of factor 10a assessed as chromogenic substrate hydrolysis at 14.8 uM in presence of rabbit skeletal muscle […]; parameters: scale not given: the % may be the effect or the level left
Outline: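 Plasma-purified antithrombin (1 mg/mL) incubated with rabbit skeletal muscle PAD IV (50:1 molar ratio antithrombin/PAD) ± 14.8 μM compound in 100 mM Tris-HCl, 5 mM CaCl2, pH 7.4, 37 °C, 15 min; stopped with 50 mM EDTA. Residual anti-FXa activity by chromogenic assay with heparin, bovine FXa, S-2765, A405. Two experiments in triplicate, % of antithrombin alone.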

[9] = organism: Homo sapiens; experiment: Activation of antithrombin L99F mutant in type 2 antithrombin deficiency patient plasma assessed as inhibition of S-2238 hydrolysis at 148 uM incubated for 5 mins in presence of 1 uM unfractionated heparin (reference value: 33.22 +/- 2.93%); assay type: cell-free; parameters: scale not given: the % may be the effect or the level left
[10] = organism: Homo sapiens; experiment: Activation of antithrombin in healthy human plasma assessed as inhibition of S-2238 hydrolysis at 148 uM incubated for 5 mins in presence of 1 uM unfractionated heparin; assay type: cell-free; parameters: scale not given: the % may be the effect or the level left
[11] = organism: Homo sapiens; experiment: Activation of antithrombin L99F mutant in type 2 antithrombin deficiency patient plasma assessed as inhibition of S-2238 hydrolysis at 148 uM incubated for 5 mins in presence of mouse Py-4-1 cells (reference value: 33.22 +/- 2.93%); assay type: cell-free; parameters: scale not given: the % may be the effect or the level left
[12] = organism: Homo sapiens; experiment: Activation of antithrombin in healthy human plasma assessed as inhibition of S-2238 hydrolysis at 148 uM incubated for 5 mins in presence of mouse Py-4-1 cells; assay type: cell-free; parameters: scale not given: the % may be the effect or the level left
[13] = organism: Homo sapiens; experiment: Induction of conformational changes in purified human antithrombin assessed as induction of transition latent conformation up to 14.8 uM at 37 or 42 degC incubated for 2 days in absence of urea by native PAGE
Outline: (§2)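 Antithrombin incubated with compound up to 14.8 μM at 37 or 42 °C for 2 days; latent form and polymers assessed by immunoelectrophoresis on 8% (w/v) nondenaturing PAGE with or without 7 M urea.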

[14] = organism: Homo sapiens; experiment: Activation of purified human antithrombin-high affinity heparin interaction assessed as antithrombin-mediated inhibition of thrombin by measuring as second order association rate constant for chromogenic substrate hydrolysis at 1 uM by microplate reader based assay
[15] = organism: Homo sapiens; experiment: Activation of purified human antithrombin-high affinity heparin interaction assessed as antithrombin-mediated inhibition of factor 10a by measuring as second order association rate constant for chromogenic substrate hydrolysis at 1 uM by microplate reader based assay
[16] = organism: Homo sapiens; experiment: Induction of conformational changes in purified human antithrombin assessed as induction of antithrombin polymer formation up to 14.8 uM at 37 or 42 degC incubated for 2 days in absence of urea by native PAGE; outline: as §2
[17] = organism: Homo sapiens; experiment: Induction of conformational changes in purified human antithrombin assessed as induction of antithrombin polymer formation up to 14.8 uM at 37 or 42 degC incubated for 2 days in presence of urea by native PAGE; outline: as §2
[18] = organism: Homo sapiens; experiment: Induction of conformational changes in purified human antithrombin assessed as induction of transition latent conformation up to 14.8 uM at 37 or 42 degC incubated for 2 days in presence of urea by native PAGE; outline: as §2
[19] = organism: Homo sapiens; experiment: Activation of purified human antithrombin-mediated inhibition of thrombin assessed as second order association rate constant for chromogenic substrate hydrolysis by microplate reader based assay
[20] = Binding affinity to purified human antithrombin at 128 uM by isothermal titration calorimetry

Row | SMILES | Kd [1] [nM] | Kd [2] [nM] | Kd [3] [nM] | fold change (FC) [4] | K [5] [M⁻¹ s⁻¹] | K [6] [M⁻¹ s⁻¹] | K [7] [M⁻¹ s⁻¹] | Activity [8] [%] | Activity [9] [%] | Activity [10] [%] | Activity [11] [%] | Activity [12] [%] | Activity [13] | K [14] [M⁻¹ s⁻¹] | K [15] [M⁻¹ s⁻¹] | Activity [16] | Activity [17] | Activity [18] | K [19] [M⁻¹ s⁻¹] | Kd [20] [nM]
1 | CO[C@H]1O[C@H](COS(=O)(=O)O)[C@@H](O[C@@H]2O[C@@H](C(=O)O)[C@@H](O[C@H]3O[C@H](COS(=O)(=O)O)[C@@H](O[C@@H]4O[C@H](C(=O)O)[C@@H](O[C@H]5O[C@H](COS(=O)(=O)O)[C@@H](O)[C@H](O)[C@H]5NS(=O)(=O)O)[C@H](O)[C@H]4O)[C@H](OS(=O)(=O)O)[C@H]3NS(=O)(=O)O)[C@H](O)[C@H]2OS(=O)(=O)O)[C@H](O)[C@H]1NS(=O)(=O)O [FONDAPARINUX SODIUM] | 18.8 | 273 |  |  |  |  |  |  |  |  |  |  |  |  |  |  |  |  |  | 
2 | O=P(O)(O)O[C@@H]1[C@@H](OP(=O)(O)O)[C@H](OP(=O)(O)O)[C@@H](O)[C@@H](O)[C@H]1OP(=O)(O)O |  |  | 45 | 2.3 | 12000 | 683000 | 87000 | 30 | 40 | 97.3 | 37.2 | 101 | inactive | 3.28e+06 | 2.28e+06 | inactive | inactive | inactive | 23000 | 45
